The source made the active and inactive calls. The rule behind the calls is not given here.
How the values were obtained:
[1] = biological target: T1, Proteinase-activated receptor 4 (Homo sapiens, UniProt Q96RI0); test: Antagonist activity at PAR4 in human platelets assessed as inhibition of activating peptide-induced PAC1 binding response preincubated for 20 mins followed by agonist addition for 20 mins by FITC-based flow cytometric analysis
T1 sequence (Q96RI0 whole entry): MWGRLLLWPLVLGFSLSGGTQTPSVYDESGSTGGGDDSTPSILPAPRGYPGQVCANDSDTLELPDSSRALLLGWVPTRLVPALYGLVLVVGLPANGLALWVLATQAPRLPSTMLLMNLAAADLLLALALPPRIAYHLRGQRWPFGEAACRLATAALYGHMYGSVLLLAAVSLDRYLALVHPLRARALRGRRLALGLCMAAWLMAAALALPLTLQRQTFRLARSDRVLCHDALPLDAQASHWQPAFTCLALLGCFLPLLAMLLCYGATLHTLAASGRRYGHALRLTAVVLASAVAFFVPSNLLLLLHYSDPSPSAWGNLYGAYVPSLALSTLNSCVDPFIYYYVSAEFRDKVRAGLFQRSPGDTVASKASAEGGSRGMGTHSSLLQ
In short: (§1)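 Human platelets were activated with 200 μM PAR4-AP. The read-outs were PAC-1 binding and P-selectin exposure, measured by flow cytometry.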

Platelet [2] = test: Antiplatelet activity in human platelets assessed as inhibition of gamma thrombin-induced aggregation at 316 nM to 3.16 uM preincubated for 20 mins followed by gamma thrombin addition measured for 10 mins by aggregometer; format: functional, cell-based
In short: (§2)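 Aggregation was monitored for 10 min, with final % aggregation taken at that point. Data are means±SEM of at least three independent experiments, compared to controls by paired t-test.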

[3] = Intrinsic clearance in human liver microsomes at 1 uM preincubated for 5 mins followed by NADPH addition measured after 3 to 45 mins by LC/MS/MS analysis; format: ADME; settings: read-out: CLH
[4] = Intrinsic clearance in rat liver microsomes at 1 uM preincubated for 5 mins followed by NADPH addition measured after 3 to 45 mins by LC/MS/MS analysis; format: ADME; settings: read-out: CLH
Platelet [5] = test: Antiplatelet activity in human platelets assessed as inhibition of activating peptide-induced aggregation at 100 to 316 nM preincubated for 20 mins followed by activating peptide addition measured for 10 mins by aggregometer; format: functional, cell-based; settings: 316 nM to 1 uM, in the assay text read “316 nM to 1 uM” for “100 to 316 nM”; in short: as §2
[6] = Lipophilicity, log P of the compound; format: physicochemical; settings: octanol/water
[7] = biological target: T2, Proteinase-activated receptor 4 (Homo sapiens) (UniProt Q96RI0); settings: 31.6 to 316 nM
T2 sequence (whole entry): T1 sequence (Q96RI0 whole entry)

[8] = Fraction unbound in human plasma at 5 uM after 4 hrs by equilibrium dialysis method; format: ADME, cell-free
[9] = Fraction unbound in rat plasma at 5 uM after 4 hrs by equilibrium dialysis method; format: ADME, cell-free
[10] = biological target: T3, Proteinase-activated receptor 1 (Homo sapiens, UniProt P25116); test: Antagonist activity at PAR1 in human platelets assessed as inhibition of activating peptide-induced P-selectin activation
T3 sequence (P25116 whole entry): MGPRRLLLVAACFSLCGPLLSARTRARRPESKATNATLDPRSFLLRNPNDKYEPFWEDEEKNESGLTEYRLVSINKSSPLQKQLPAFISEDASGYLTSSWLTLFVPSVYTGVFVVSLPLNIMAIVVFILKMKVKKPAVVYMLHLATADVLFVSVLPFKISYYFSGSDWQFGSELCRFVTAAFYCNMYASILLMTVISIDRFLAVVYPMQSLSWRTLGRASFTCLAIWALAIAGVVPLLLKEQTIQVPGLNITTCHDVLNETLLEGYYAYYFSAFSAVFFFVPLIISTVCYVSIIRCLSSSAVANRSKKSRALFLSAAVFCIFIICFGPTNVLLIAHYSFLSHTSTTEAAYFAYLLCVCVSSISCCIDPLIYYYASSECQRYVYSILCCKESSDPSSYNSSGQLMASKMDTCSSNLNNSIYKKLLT

[11] = biological target: T2, Proteinase-activated receptor 4 (Homo sapiens); test: Ratio of IC50 for PAR4 in human platelets assessed as inhibition of gamma-thrombin-induced PAC1 binding response to IC50 for PAR4 in human platelets assessed as inhibition of activating peptide-induced PAC1 binding response
[12] = biological target: T1, Proteinase-activated receptor 4; test: Antagonist activity at PAR4 in human platelets assessed as inhibition of gamma-thrombin-induced P-selectin activation
In short: (§3)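 Human platelets were stimulated with γ-thrombin at 100 nM. Activation was read by flow cytometry as PAC-1 binding and P-selectin surface expression.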

Platelet [13] = test: Antiplatelet activity in human platelets assessed as inhibition of activating peptide-induced aggregation at 316 to 1000 nM preincubated for 20 mins followed by activating peptide addition measured for 10 mins by aggregometer; format: functional, cell-based; in short: as §2
[14] = biological target: T1, Proteinase-activated receptor 4; test: Antagonist activity at PAR4 in human platelets assessed as inhibition of activating peptide-induced P-selectin activation; in short: as §1
[15] = biological target: T3, Proteinase-activated receptor 1; test: Antagonist activity at PAR1 in human platelets assessed as inhibition of activating peptide-induced PAC1 binding response
[16] = biological target: T1, Proteinase-activated receptor 4; test: Antagonist activity at PAR4 in human platelets assessed as inhibition of gamma-thrombin-induced PAC1 binding response preincubated for 20 mins followed by agonist addition for 20 mins by FITC-based flow cytometric analysis; in short: as §3
Platelet [17] = test: Antiplatelet activity in human platelets assessed as inhibition of gamma thrombin-induced aggregation at 10 uM preincubated for 20 mins followed by gamma thrombin addition measured for 10 mins by aggregometer; format: functional, cell-based; in short: as §2
[18] = biological target: T2, Proteinase-activated receptor 4 (Homo sapiens); settings: 31.6 to 1000 nM
[19] = Fraction unbound in human plasma; format: ADME, cell-free
[20] = Fraction unbound in rat plasma; format: ADME, cell-free
[21] = biological target: T1, Proteinase-activated receptor 4; test: Antagonist activity at PAR4 (unknown origin) assessed as inhibition of gamma-thrombin-induced receptor activation
[22] = biological target: T1, Proteinase-activated receptor 4; test: Antagonist activity at PAR4 (unknown origin) assessed as inhibition of activating peptide-induced receptor activation

COc1nn2cc(-c3ccc(O)cc3)nc2s1
IC50 [1]: > 10000 nM

COc1nn2cc(-c3cccc([N+](=O)[O-])c3)nc2s1
IC50 [1]: > 10000 nM

COc1nn2cc(-c3ccc(OC(F)(F)F)cc3)nc2s1
inhibition (Platelet [2]): Active | CLint scaled at 1 µM [3]: 13.6 to 19.9 mL/min/kg | CLint scaled at 1 µM [4]: 46.3 to 58.3 mL/min/kg | inhibition (Platelet [5]): Active | logP [6]: > 4 | inhibition [7]: Active | Fu [8]: 0.006 to 0.014 | Fu [9]: 0.006 to 0.014

COc1nn2cc(-c3cc4cc(OC(F)(F)F)ccc4n3C)nc2s1
IC50 [10]: > 10000 nM | Ratio IC50 [11]: 50 | IC50 [12]: 1000 nM | inhibition (Platelet [13]): Active | IC50 [14]: 20 nM | IC50 [15]: > 10000 nM | IC50 [16]: 1000 nM | inhibition (Platelet [17]): Active | IC50 [1]: 20 to 21 nM

COc1ccc(-c2cn3nc(OC)sc3n2)cc1
IC50 [1]: 592 nM

COc1nn2cc(-c3ccc(OC(F)F)cc3)nc2s1
IC50 [16]: 2540 nM

COc1nn2cc(-c3ccc(C(F)(F)F)cc3)nc2s1
inhibition (Platelet [2]): Active | CLint scaled at 1 µM [3]: 13.6 to 19.9 mL/min/kg | CLint scaled at 1 µM [4]: 46.3 to 58.3 mL/min/kg | inhibition (Platelet [5]): Active | logP [6]: > 4 | inhibition [7]: Active | Fu [8]: 0.006 to 0.014 | Fu [9]: 0.006 to 0.014

COc1nn2cc(-c3ccccc3Cl)nc2s1
IC50 [1]: 437 nM

COc1nn2cc(-c3ccc(Cl)cc3)nc2s1
inhibition (Platelet [2]): Active | inhibition (Platelet [13]): Active | CLint scaled at 1 µM [3]: 13.6 to 19.9 mL/min/kg | inhibition [18]: Active | CLint scaled at 1 µM [4]: 46.3 to 58.3 mL/min/kg | logP [6]: > 4 | Fu [8]: 0.006 to 0.014 | Fu [9]: 0.006 to 0.014

CNc1nn2cc(-c3c(F)cccc3F)nc2s1
IC50 [1]: > 10000 nM

COc1nn2cc(-c3cccc(Cl)c3)nc2s1
IC50 [16]: > 10000 nM | IC50 [1]: 72.8 nM

COc1nn2cc(-c3ccc(S(C)(=O)=O)cc3)nc2s1
IC50 [1]: 1200 nM

COc1cc(OCc2csc(-c3ccccc3)n2)c2cc(-c3cn4nc(OC)sc4n3)oc2c1
fraction unbound [19]: < 0.001 | fraction unbound [20]: < 0.001

COc1nn2cc(-c3ccccc3[N+](=O)[O-])nc2s1
IC50 [1]: 4840 nM

COc1nn2cc(-c3ccc(C#N)cc3)nc2s1
IC50 [1]: 937 nM

COc1nn2cc(-c3ccccc3)nc2s1
IC50 [1]: 757 nM

COc1nn2cc(-c3ccc(C)cc3)nc2s1
IC50 [1]: 57.2 nM

COc1nn2cc(-c3cc4ccccc4o3)nc2s1
IC50 [21]: 58.8 nM | IC50 [22]: 1.69 nM

CN(C)c1nn2cc(-c3c(F)cccc3F)nc2s1
IC50 [1]: 3400 nM

COc1nn2cc(-c3cc(C(F)(F)F)cc(C(F)(F)F)c3)nc2s1
IC50 [16]: 5620 nM

COc1nn2cc(-c3cccc(F)c3)nc2s1
IC50 [1]: 675 nM

Source: ChEMBL document CHEMBL3862030, “Identification of the minimum PAR4 inhibitor pharmacophore and optimization of a series of 2-methoxy-6-arylimidazo[2,1-b][1,3,4]thiadiazoles” (Bioorg Med Chem Lett, 2016)
